Rows were chosen to be rich in hits. Some 1.7% of all compounds tested hit in one or more screens of this group.
EBNA-1 inh: blocks EBNA-1 binding to DNA. EBNA-1 DNA binding, fluorescence polarization. inhibition, % at 14.8 µM. 300,000 compounds, 0.34% hits. AID 1950; in the data active = inhibition above about 28%
core dimer inh: HCV core protein dimerization inhibition; AID 1899; 300,000 compounds, 0.33% hits; inhibition, % at 5 µM; TR-FRET GST/Flag-core106 dimerization, 1536-well;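 active = inhibition above the mean of all tested compounds plus 3 SD, set per screening campaign, cut at about 45% in these data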
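Test system: GST/Flag-tagged HCV core106 proteins; Medium: KF-containing HEPES buffer, pH 7.45, DTT, CHAPS, BSA; Times: compound-protein-antibody incubation 4 h at 22.5 °C; Detection: TR-FRET 671 and 617 nm emission; Benchmarks: wells lacking GST-core106 and wells with excess unlabelled core106.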
HCV NS3 hel inh: blocks Hepatitis C virus NS3 helicase unwinding. inhibition, % at 10.9 µM. 290,000 compounds, 0.56% hits. NS3 helicase DNA unwinding, Cy5 molecular beacon fluorescence;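 active = inhibition above the mean of all tested compounds plus 3 SD, set per campaign, cut at about 35% in these data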
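Test system: hepatitis C virus NS3 helicase domain fragment enzyme. Also added: annealed dual-labelled DNA beacon duplex, ATP-started. Timing: 60 min unwinding reaction at 25 °C after ATP addition. Technique: Cy5 fluorescence. Measure: % inhibition of unwinding.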
ZTA DNA inh: ZTA (EBV) inhibition in EBNA-1 counter-screen; P03206; ZTA-DNA binding, fluorescence polarization; inhibition, % at 11 µM; 320,000 compounds, 0.15% hits; AID 2234; in the data active = inhibition above about 33%
Target sequence (P03206 whole entry, looked up): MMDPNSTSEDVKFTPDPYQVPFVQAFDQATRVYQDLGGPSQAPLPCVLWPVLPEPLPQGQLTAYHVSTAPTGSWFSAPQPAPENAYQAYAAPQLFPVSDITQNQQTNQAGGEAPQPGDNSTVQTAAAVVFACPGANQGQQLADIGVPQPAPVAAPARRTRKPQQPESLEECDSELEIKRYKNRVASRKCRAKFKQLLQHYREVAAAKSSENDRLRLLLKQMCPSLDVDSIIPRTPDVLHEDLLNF
MEX-5 binding: C. elegans MEX-5 TCR-2 RNA binding activity | Q9XUB2 | MEX-5/FITC-TCR2 RNA binding, fluorescence polarization; stronger effect = lower value | activity score (negative = inhibition of binding), % at 10 µM | 300,000 compounds, 0.38% hits | AID 1832;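 active = inhibition past about -25% in most replicates, and total fluorescence under double the plate's negative control median, limit read from the data; inconclusive = replicates evenly split on the limit, or fluorescence at least double controls; inactive = too little inhibition in most replicates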
Target sequence (Q9XUB2 whole entry, looked up): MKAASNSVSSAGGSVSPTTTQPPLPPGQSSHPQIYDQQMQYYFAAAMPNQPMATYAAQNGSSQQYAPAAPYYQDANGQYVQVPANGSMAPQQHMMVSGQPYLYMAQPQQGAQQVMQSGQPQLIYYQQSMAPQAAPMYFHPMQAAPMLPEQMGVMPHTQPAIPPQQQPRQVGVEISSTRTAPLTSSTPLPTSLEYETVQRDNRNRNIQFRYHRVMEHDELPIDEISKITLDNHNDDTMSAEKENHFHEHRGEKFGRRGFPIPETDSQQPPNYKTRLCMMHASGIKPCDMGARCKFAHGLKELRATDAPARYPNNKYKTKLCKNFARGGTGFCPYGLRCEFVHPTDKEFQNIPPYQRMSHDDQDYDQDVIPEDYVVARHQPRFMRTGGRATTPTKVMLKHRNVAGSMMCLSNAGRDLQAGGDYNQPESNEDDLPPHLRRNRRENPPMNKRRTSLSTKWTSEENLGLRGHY
EBV gp42 block: blocks Epstein-Barr virus glycoprotein 42 binding. Q1HVG2. Fluorescence polarization binding assay, mP read-out. inhibition, % (tested at 21.74 µM). 220,000 compounds, 0.42% hits. AID 1085; in the data active = inhibition above about 50%
Each line names hits and unclear results; the compound was inactive in the other large screens.

O=C1CSC(=S)N1/N=C/c1ccc(O)c(O)c1O	MEX-5 binding -88, EBV gp42 block 70
CCCOc1ccc(N2C(=O)CC(N(CCc3ccccc3)C(=O)c3ccccc3)C2=O)cc1 (stereo unspecified)	none (no result: MEX-5 binding)
O=C(CSc1nnc(-c2ccc(Cl)cc2)n1Cc1ccco1)c1cccs1	core dimer inh 46.6
O=C(CSc1nnc(-c2ccncc2)n1Cc1ccco1)c1ccc(Cl)cc1	none
O=C(c1cc(COc2c(F)cccc2F)on1)N1CCc2ccccc2C1	none
Cc1c(N2C(=O)c3ccc4c5c(ccc(c35)C2=O)CC4)c(=O)n(-c2ccccc2)n1C	core dimer inh 82, EBV gp42 block 79
CCn1cc(S(=O)(=O)Nc2cccnc2)cn1	none (no result: EBV gp42 block)
CCn1c(SCC(=O)Nc2sc3c(c2C#N)CCCC3)nnc1-c1ccco1	none
N#C/C(=C\c1cn(CCOc2ccccc2)c2ccccc12)C(=O)NCc1cccs1	EBNA-1 inh 37.0
CN(CC(=O)NCc1ccc2c(c1)OCO2)S(=O)(=O)c1ccc(F)cc1	none (no result: EBV gp42 block)
COCCCn1c(=NC(=O)c2ccccc2)c(C#N)cc2c(=O)n3cccc(C)c3nc21	MEX-5 binding inconclusive, EBV gp42 block 52
CC(=O)c1ccc(S(=O)(=O)N(C)CC(=O)NCc2ccco2)cc1	none (no result: EBNA-1 inh, core dimer inh, HCV NS3 hel inh, MEX-5 binding, EBV gp42 block)
O=c1nc(/C=C/c2cc([N+](=O)[O-])ccc2Cl)cc(C(F)(F)F)[nH]1	none
N#CCC(N)=C(C#N)C#N	MEX-5 binding -38
COc1ccc(C(C)NC(=O)Nc2ccc(C(C)=O)cc2)cc1OC (stereo unspecified)	none (no result: EBV gp42 block)
Cc1cccc(NC(=O)c2nc[nH]c2C(=O)N2CCc3ccccc3C2)c1	none (no result: EBNA-1 inh, core dimer inh, HCV NS3 hel inh, MEX-5 binding, EBV gp42 block)
O=C(Cc1nc2ccccc2[nH]c1=O)c1ccccc1	MEX-5 binding -61, EBV gp42 block 52 (no result: EBNA-1 inh, core dimer inh, ZTA DNA inh)
Cc1ccc(-n2c(SCC(=O)N/N=C/c3c(C)nn(-c4ccccc4)c3C)nc3ccccc3c2=O)cc1	none
Cc1ccc2cc(/C=C(\C#N)C(N)=O)c(N3CCCCC3)nc2c1	MEX-5 binding inconclusive
O=c1cc(-c2cc3ccccc3o2)c2cc(O)ccc2o1	none (no result: EBV gp42 block)
CCCCCCC(=O)N(O)C1CC(=O)N(c2ccc(C)cc2)C1=O (stereo unspecified)	none
O=C(N/N=C/c1ccco1)c1cccc(N2CCCC2=O)c1	none
Cc1cccc(C(=O)N=c2c(C#N)cc3c(=O)n4cccc(C)c4nc3n2Cc2ccco2)c1	core dimer inh 60
Cc1cccc(N(C)S(=O)(=O)c2ccc3c(c2)C(C)(C)C(=O)N3C)c1	core dimer inh 54 (no result: EBV gp42 block)
Cc1noc(/C=C/c2ccco2)c1S(=O)(=O)N1CCC(C(=O)NCc2ccco2)CC1	none
Cc1cc(-c2ccc(N=Nc3c(S(=O)(=O)O)cc4cc(S(=O)(=O)O)cc(N)c4c3O)c(C)c2)ccc1N=Nc1c(S(=O)(=O)O)cc2cc(S(=O)(=O)O)cc(N)c2c1O	EBNA-1 inh 69.4, ZTA DNA inh 181.5 (no result: HCV NS3 hel inh, MEX-5 binding, EBV gp42 block)
CC(=O)N/N=C(/C)c1ccc(NC(=O)c2csc(C)c2C)cc1	none (no result: EBV gp42 block)
CSc1nc(SCC(=O)NCc2ccco2)c2c3c(sc2n1)CN(C)CC3	core dimer inh 48
C#CCOCCOCCOCCNc1nc(N2CCN(C(=O)CCCCCCCCCCNC(=O)[C@H](CCCCN)n3cc(C[C@@H](C)CC)nn3)CC2)nc(N2CCN(C(=O)CCCCCCCCCCNC(=O)[C@H](CCCCN)n3cc(C[C@@H](C)CC)nn3)CC2)n1	ZTA DNA inh 91 (no result: HCV NS3 hel inh, EBV gp42 block)
CCN1CCN(Cc2c(O)ccc3c2O/C(=C\c2ccc(C)cc2)C3=O)CC1	MEX-5 binding -29
COc1cc(NC(=O)CSc2nc3ncnc(N)c3[nH]2)c(C(=O)O)cc1OC	MEX-5 binding -30.7 (no result: EBV gp42 block)
O=C(O)COc1cccc(/C=C2/SC(=S)N(Cc3ccccc3)C2=O)c1	core dimer inh 56 (no result: EBV gp42 block)
Cc1noc(C)c1S(=O)(=O)NC1CCN(Cc2ccccc2)CC1	MEX-5 binding -34 (no result: HCV NS3 hel inh)
Cc1ccccc1S(=O)(=O)NNC(=O)C(=O)NNc1ccccn1	MEX-5 binding -25.6
Cn1nnnc1SCC(=O)Nc1ccccc1Br	none (no result: EBV gp42 block)
CCN1CCN(Cc2c(O)ccc3c2O/C(=C\c2ccccc2)C3=O)CC1	MEX-5 binding -34
CCCCn1c(SCC(=O)Nc2cc(C)on2)nc2ccccc2c1=O	core dimer inh 73
CCOC(=O)/C(C#N)=C/c1cc2ccccc2nc1N1CCCCC1	MEX-5 binding -39.0, EBV gp42 block 60.0
O=C(OCCN1C(=O)c2ccccc2C1=O)c1cc(S(=O)(=O)N2CCOCC2)ccc1Cl	none
Cc1ccc(/C=C(\C#N)C(=O)N2CCCC2)c(C)c1	none
Cc1ccc(C)c(CSC2=NCCN2S(=O)(=O)c2ccccc2)c1	none (no result: EBV gp42 block)
O=C(Nc1ccccn1)C(=O)Nc1ccccn1	none
N=C1C(c2nc3ccccc3[nH]2)=C(O)CN1c1ccc(CC(=O)O)cc1	MEX-5 binding -85
O=C1NN(c2cccc(Br)c2)C(=O)/C1=C/c1ccc(-c2cc([N+](=O)[O-])ccc2O)o1	EBV gp42 block 100.8
Cc1ccc(/C=C2/SC(=S)N(CC(=O)Nc3ncc(Cc4ccc(C)cc4)s3)C2=O)cc1	core dimer inh 70
O=C(Cc1ccccc1)N1CCN(C(=O)c2ccco2)CC1	none
COc1ccc(NC(=O)Cn2ncc(Cl)c(Cl)c2=O)cc1S(=O)(=O)N1CCOCC1	core dimer inh 50, EBV gp42 block 61
CC(=O)N1CCC(C(=O)NCCOc2ccc(C)cc2)CC1	none (no result: EBV gp42 block)
COc1ccccc1OCC(=O)Nc1oc(-c2ccccc2)c(-c2ccccc2)c1C#N	none (no result: MEX-5 binding)
CN(C)c1ccc(C(=O)Nc2ccc(S(=O)(=O)Nc3nccs3)cc2)cc1	none (no result: EBV gp42 block)
COc1ccc(N(C)S(=O)(=O)c2cccc(C(=O)Nc3cccc(C(=O)NC4CC4)c3)c2)cc1	none (no result: EBNA-1 inh, core dimer inh, HCV NS3 hel inh, MEX-5 binding, EBV gp42 block)
O=C(CN1C(=O)C2C3C=CC(C3)C2C1=O)OCC(=O)c1ccc(Cl)c([N+](=O)[O-])c1 (stereo unspecified)	none (no result: EBV gp42 block)
O=C(NNC(=O)c1ccccc1[N+](=O)[O-])c1ccccn1	MEX-5 binding -29
COc1cc(C(=O)COC(=O)c2cc([N+](=O)[O-])ccc2N2CCOCC2)ccc1OC(F)F	none (no result: HCV NS3 hel inh, EBV gp42 block)
CCOC(=O)c1ccccc1NC(=O)c1ccc2nccnc2c1	core dimer inh 54
COCC1CCCN(C(=O)c2ccc3nc(Cc4cccc(Cl)c4)oc3c2)C1 (stereo unspecified)	none (no result: EBV gp42 block)
CCc1cc(C(=O)NCC2CCCO2)sc1C (stereo unspecified)	none (no result: EBV gp42 block)
Nc1c(C(=O)Nc2nc3ccccc3s2)sc2nc(-c3cccs3)ccc12	MEX-5 binding -46.2
CCOc1ccccc1OCCCC(=O)NNC(=O)c1cc(C)oc1C	none (no result: EBNA-1 inh, core dimer inh, HCV NS3 hel inh, MEX-5 binding, EBV gp42 block)
O=C(N/N=C/c1ccco1)c1cccc(N2Cc3ccccc3C2)c1	core dimer inh 63.2
Cc1ccc(S(=O)(=O)NNC(=O)C(=O)NNc2ccccn2)cc1	none
CC(C)c1cccc(OCCN2CCCC2)c1	none (no result: EBV gp42 block)
CC(/C=C1\SC(=S)N(NC(=O)c2ccc(C)cc2)C1=O)=C\c1ccccc1	core dimer inh 66.5
O=C1C(Br)=Cc2cccc3cccc1c23	EBV gp42 block 116.2
COc1ccc(N2C(=O)C(Cl)=C(Nc3ccccc3O)C2=O)cc1	MEX-5 binding -34
O=C(/C=C/c1ccc(O)c(O)c1)OC1C(O)CC(OC(=O)/C=C/c2ccc(O)c(O)c2)(C(=O)O)CC1O (stereo unspecified)	MEX-5 binding -32
O=C(O)CN1C(=O)/C(=C\c2cccc(OCc3ccccc3)c2)SC1=S	none (no result: EBV gp42 block)

Screening results from PubChem BioAssay.
